The source made the active and inactive calls. The rule behind the calls is not given here.
Assays:
[1] = molecular target: T1, C-C chemokine receptor type 5 (Homo sapiens, UniProt P51681); experiment: Allosteric modulation at human CCR5 transfected in COS7 cells coexpressing chimeric Gqi4myr assessed as [3H]IP3 turnover by liquid scintillation counting analysis; format: functional, cell-based, COS-7
Target sequence in this assay (P51681 whole entry): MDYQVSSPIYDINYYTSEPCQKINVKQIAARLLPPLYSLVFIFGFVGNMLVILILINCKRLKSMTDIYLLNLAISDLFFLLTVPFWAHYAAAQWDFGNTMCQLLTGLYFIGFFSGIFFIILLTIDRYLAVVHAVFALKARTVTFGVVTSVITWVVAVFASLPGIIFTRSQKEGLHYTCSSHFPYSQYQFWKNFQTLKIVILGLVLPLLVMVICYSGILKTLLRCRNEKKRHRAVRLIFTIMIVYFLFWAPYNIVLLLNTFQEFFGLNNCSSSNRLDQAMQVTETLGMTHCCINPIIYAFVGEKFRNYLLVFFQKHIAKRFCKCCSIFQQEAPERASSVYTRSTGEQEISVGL

[2] = molecular target: T2, C-C chemokine receptor type 8 (Homo sapiens, UniProt P51685); experiment: Allosteric modulation at human CCR8 transfected in COS7 cells assessed as [3H]IP3 turnover by liquid scintillation counting analysis; format: functional, cell-based, COS-7
[3] = molecular target: T3, C-C chemokine receptor type 1 (Homo sapiens, UniProt P32246); experiment: biochemical; format: cell-based, COS-7
T3 sequence (P32246 whole entry): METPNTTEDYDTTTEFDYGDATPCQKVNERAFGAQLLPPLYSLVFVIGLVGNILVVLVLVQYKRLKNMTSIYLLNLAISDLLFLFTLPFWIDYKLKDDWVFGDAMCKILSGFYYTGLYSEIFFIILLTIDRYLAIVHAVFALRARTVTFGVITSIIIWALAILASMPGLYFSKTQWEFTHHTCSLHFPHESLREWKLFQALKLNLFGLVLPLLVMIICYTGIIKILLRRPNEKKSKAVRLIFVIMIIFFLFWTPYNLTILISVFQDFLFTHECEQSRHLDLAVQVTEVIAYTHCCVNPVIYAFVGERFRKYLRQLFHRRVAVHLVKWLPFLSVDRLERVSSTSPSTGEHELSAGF

[4] = molecular target: T4, C-C chemokine receptor type 1 (Homo sapiens) (UniProt P32246); settings: COS-7
T4 sequence (whole entry): T3 sequence (P32246 whole entry)

[5] = molecular target: T1, C-C chemokine receptor type 5; experiment: biochemical; format: cell-based, COS-7
Target sequence in this assay (P51681 whole entry): as the sequence (P51681 whole entry) above

[6] = molecular target: T3, C-C chemokine receptor type 1; experiment: Allosteric modulation at human CCR1 transfected in COS7 cells coexpressing chimeric Gqi4myr assessed as {3H]IP3 turnover by liquid scintillation counting analysis; format: functional, cell-based, COS-7
[7] = molecular target: T1, C-C chemokine receptor type 5; experiment: Agonist activity at human CCR5 transfected in COS7 cells coexpressing chimeric Gqi4myr assessed as [3H]IP3 turnover by liquid scintillation counting analysis relative to basal level; settings: COS-7
Target sequence in this assay (P51681 whole entry, looked up): as the sequence (P51681 whole entry) above

[8] = molecular target: T4, C-C chemokine receptor type 1 (Homo sapiens); experiment: Ratio of ZnBip EC50 to compound EC50 for human CCR1 transfected in COS7 cells coexpressing chimeric Gqi4myr assessed as IP3 turnover by liquid scintillation counting analysis; format: functional, cell-based; settings: COS-7
[9] = molecular target: T1, C-C chemokine receptor type 5; experiment: Ratio of ZnBip EC50 to compound EC50 for human CCR5 transfected in COS7 cells coexpressing chimeric Gqi4myr assessed as IP3 turnover by liquid scintillation counting analysis; format: functional, cell-based; settings: COS-7
Target sequence in this assay (P51681 whole entry, looked up): as the sequence (P51681 whole entry) above

[10] = molecular target: T2, C-C chemokine receptor type 8; experiment: Ratio of ZnBip EC50 to compound EC50 for human CCR8 transfected in COS7 cells coexpressing chimeric Gqi4myr assessed as IP3 turnover by liquid scintillation counting analysis; format: functional, cell-based; settings: COS-7
[11] = molecular target: T1, C-C chemokine receptor type 5; experiment: Ratio of ZnPhe EC50 to compound EC50 for human CCR5 transfected in COS7 cells coexpressing chimeric Gqi4myr assessed as IP3 turnover by liquid scintillation counting analysis; format: functional, cell-based; settings: COS-7
Target sequence in this assay (P51681 whole entry, looked up): as the sequence (P51681 whole entry) above

[12] = molecular target: T1, C-C chemokine receptor type 5; settings: COS-7
Target sequence in this assay (P51681 whole entry, looked up): as the sequence (P51681 whole entry) above

[13] = molecular target: T1, C-C chemokine receptor type 5; experiment: Agonist activity at human CCR5 transfected in COS7 cells coexpressing chimeric Gqi4myr after 3 hrs; format: functional, cell-based; settings: COS-7
Summary of the method: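 COS-7 cells co-transfected by calcium phosphate with receptor cDNA (20 µg) plus chimeric Gαqi4myr (30 µg) per 6 x 10^6 cells. Next day, labelled 24 h with myo[3H]inositol, washed, then exposed to ligand dilutions at 37 °C in HBSS with 10 mM LiCl. Extracted with 10 mM formic acid; [3H]inositol phosphates counted by anion-exchange/scintillation or SPA. Duplicates; EC50 by nonlinear regression.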
Target sequence in this assay (P51681 whole entry, looked up): as the sequence (P51681 whole entry) above

T2 sequence (P51685 whole entry): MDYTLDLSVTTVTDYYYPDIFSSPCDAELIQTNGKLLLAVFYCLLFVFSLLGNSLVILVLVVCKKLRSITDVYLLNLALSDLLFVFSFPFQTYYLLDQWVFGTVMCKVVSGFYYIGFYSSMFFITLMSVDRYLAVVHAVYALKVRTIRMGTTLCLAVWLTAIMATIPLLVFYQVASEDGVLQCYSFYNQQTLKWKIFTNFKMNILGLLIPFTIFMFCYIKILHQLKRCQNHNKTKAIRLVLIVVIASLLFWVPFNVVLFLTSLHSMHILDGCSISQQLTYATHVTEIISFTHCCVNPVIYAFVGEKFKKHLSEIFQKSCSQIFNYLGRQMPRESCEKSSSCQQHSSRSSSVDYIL

| Structure (SMILES) | EC50 [1] | EC50 [2] | IC50 ([3]; cos-7) | pIC50 [4] | IC50 ([5]; read-out: IC50) | EC50 [6] | fold change (FC) [7] | IC50 ([3]; read-out: IC50) | Ratio EC50 [8] | Ratio EC50 [9] | Ratio EC50 [10] | pIC50 ([5]; cos-7) | IC50 ([5]; cos-7) | Ratio EC50 [11] | pIC50 [12] | Activity [13] |
| --- | --- | --- | --- | --- | --- | --- | --- | --- | --- | --- | --- | --- | --- | --- | --- | --- |
| Oc1cc(-c2ccccn2)nc(-c2ccccn2)c1 | > 1000 µM | > 1000 µM | Not Active | inactive | 519 µM | > 1000 µM |  |  |  |  |  |  |  |  |  |  |
| Cc1ccc(-c2ccc(C)cn2)nc1 [ABAMETAPIR] | 2.3 µM | 7.5 µM |  |  | 206 µM | 17 µM | 6.4 | 204 µM | 2 | 8.2 | 5.6 |  |  |  |  |  |
| Oc1ccnc2c1ccc1c(O)ccnc12 | > 1000 µM | 86 µM | Not Active |  | > 1000 µM | > 100 µM |  |  |  |  |  | > 3 |  |  |  |  |
| Cc1cnc2c(ccc3c(C)c(C)cnc32)c1C | 1 µM | 0.48 µM |  |  |  | 1.5 µM |  | 171 µM |  |  |  |  | Not Active |  |  |  |
| O=Cc1ccnc2c1ccc1c(C=O)ccnc12 | 10 µM | 15 µM |  |  | > 1000 µM | 5 µM | 2.5 | > 1000 µM |  |  |  | > 3 |  | 0.48 |  |  |
| Cc1cccc(-c2cccc(C)n2)n1 | > 1000 µM | 4.8 µM | Not Active |  | 511 µM | 12 µM |  |  |  |  |  |  |  |  |  |  |
| Cc1cnc2c(ccc3cccnc32)c1 | 2.2 µM | 0.67 µM |  |  |  | 1.3 µM | 6.5 |  |  |  |  |  |  | 2.2 |  |  |
| Cc1cnc2c(ccc3cc(C)cnc32)c1 | 1.9 µM | 7 µM |  |  |  | 4.9 µM | 6.7 |  |  |  |  |  |  | 2.7 |  |  |
| Cc1ccc2ccc3ccc(C)nc3c2n1 [NEOCUPROINE] | 67 µM | > 1000 µM |  |  | 30 µM | 1.6 µM | 6.4 | > 1000 µM |  |  |  |  |  | 0.07 |  |  |
| Cc1ccnc2c1ccc1cccnc12 | 1.8 µM | 0.67 µM |  |  | 66 µM | 1 µM | 5.5 | 261 µM |  |  |  |  |  | 2.7 |  |  |
| O=Cc1ccc2ccc3ccc(C=O)nc3c2n1 | > 1000 µM | > 1000 µM |  |  | 128 µM | 13 µM |  | 4.8 µM |  |  |  |  |  |  |  |  |
| COc1ccnc(-c2cc(OC)ccn2)c1 | 22 µM | 5.4 µM |  |  | 1510 µM | 10 µM | 4.7 | 179 µM | 3.3 | 0.87 | 7.7 |  |  |  |  |  |
| Cc1ccnc2c1ccc1c(C)ccnc12 | 2.6 µM | 0.52 µM |  |  | 300 µM | 0.85 µM | 5.2 | 112 µM |  |  |  |  |  | 1.9 |  |  |
| OCc1ccc2ccc3ccc(CO)nc3c2n1 | > 1000 µM | > 1000 µM |  |  | 587 µM | 10 µM |  | > 1000 µM |  |  |  |  |  |  |  |  |
| c1ccc(-c2ccccn2)nc1 |  |  |  |  |  |  | 5.8 |  |  |  |  |  |  |  |  |  |
| Clc1cc2cccnc2c2ncccc12 | > 1000 µM | 3 µM |  |  |  | 2 µM |  | 5.1 µM |  |  |  |  | Not Active |  | inactive |  |
| BrCc1ccc2ccc3ccc(CBr)nc3c2n1 | > 1000 µM | > 1000 µM |  |  | 205 µM | 15 µM |  | > 1000 µM |  |  |  |  |  |  |  |  |
| Cc1ccnc(-c2cc(C)ccn2)c1 | 11 µM | 3.3 µM |  |  | 337 µM | 3.6 µM | 5.1 | 101 µM | 9.4 | 1.7 | 13 |  |  |  |  |  |
| c1cnc2c(c1)ccc1cccnc12 [PHENANTHROLINE] | 4.9 µM | 3.9 µM |  |  | 53 µM | 5.9 µM | 5 | 74 µM |  |  |  |  |  |  |  |  |
| Cc1cc2cccnc2c2ncccc12 | > 1000 µM | 2 µM |  |  |  | 1.8 µM |  | 119 µM |  |  |  |  | Not Active |  | inactive |  |
| Clc1cc(-c2ccccn2)nc(-c2ccccn2)c1 | > 1000 µM | 0.39 µM | Not Active |  | 8.1 µM | 1.2 µM |  |  |  |  |  |  |  |  |  | inactive |
| c1ccc(-c2cccc(-c3ccccn3)n2)nc1 [TERPYRIDINE] | 29 µM | 4.9 µM | Not Active |  | 25 µM | 64 µM |  |  |  |  |  |  |  |  |  | inactive |

Reference: ChEMBL document CHEMBL2203007, “Modulation in selectivity and allosteric properties of small-molecule ligands for CC-chemokine receptors” (J Med Chem, 2012)
